Experimental data collected from several papers.
Protocols differ between the studies behind these lines.

SMILES | cell line | test | setting | measurement | result
NC(=S)NN=C(CS(=O)(=O)c1ccccc1)c1ccc(F)cc1 | SK-MEL-23 | cell growth or viability, MTT | 25 µM, 48 h | viability | 45.4%
COc1ccc(-c2ccc(-c3ccc(C(=N)N)nc3)s2)cc1 | RXF 393 | cell growth or viability | – | GI50 | 1.77 µM
C[C@@H](Oc1cc(-c2cnn(C3CCNCC3)c2)cnc1N)c1c(Cl)ccc(F)c1Cl | NCI-H2228 | cell growth or viability, MTT | 1 µg/mL, 72 h | inhibition | 72.3%
CN(C)CCCOc1cc(NC(=O)c2cccc(C(=O)Nc3cc(OCCCN(C)C)c4ccccc4n3)n2)nc2ccccc12 | HT-1080 | cell growth or viability, ATP luminescence | 72 h | IC50 | 2.6 µM
Cc1ccc(C(CS(=O)(=O)c2ccccc2)=NNC2=NC(=O)C(=NNc3ccccc3)S2)cc1 | SK-MEL-23 | cell growth or viability, MTT | 1.6 µM, 48 h | viability | 42.9%
Fc1ccc2c(CNCC3(N4CCC(F)C4)COC3)c[nH]c2c1 (stereo not drawn) | A 172 | cell growth or viability | 30 µM, 48 h | viability | 80.6%
Cc1ccc(C(CS(=O)(=O)c2ccccc2)=NN=C2N=C(c3ccc(Br)cc3)CS2)cc1 | SK-MEL-23 | cell growth or viability, MTT | 1.6 µM, 48 h | viability | 72.1%
c1ccc(-c2ccc(CNCC3(N4CCCC4)COC3)s2)cc1 | A 172 | cell growth or viability | 30 µM, 48 h | viability | 74.6%
COc1cc(-c2ccc(-c3ccc(C(=N)N)nc3)s2)cc(OC)c1OC | RXF 393 | cell growth or viability | – | GI50 | 2.19 µM
Cc1ccc(C(CS(=O)(=O)c2ccccc2)=NNc2nc(C)c(N=Nc3cccc(C)c3)s2)cc1 | SK-MEL-23 | cell growth or viability, MTT | 0.4 µM, 48 h | viability | 65.4%
Clc1ccccc1-c1ccc(CNCC2(N3CCCC3)COC2)o1 | A 172 | cell growth or viability | 30 µM, 48 h | viability | 70.6%
Cc1cc(Nc2ncc(Cl)c(Nc3ccccc3S(=O)(=O)C(C)C)n2)c(OC(C)C)cc1C1CCNCC1 | NCI-H2228 | cell growth or viability, MTT | 0.04 µg/mL, 72 h | inhibition | 57%
c1ccc(-c2ccc(CNCC3(N4CCCC4)COC3)o2)cc1 | A 172 | cell growth or viability | 30 µM, 48 h | viability | 78.5%
COc1cccc(Oc2ccccc2NC(=O)CNC(=O)c2cccc3ccccc23)c1 | RXF 393 | cell growth or viability, SRB | 48 h | GI50 | 0.166 µM
CC(C)(C)c1nc(-c2cccc(NS(=O)(=O)c3c(F)cccc3F)c2F)c(-c2ccnc(N)n2)s1 | SK-MEL-23 | cell growth or viability, MTT | 100 µM, 48 h | viability | 34.4%
CC(C)(O)[C@H]1CC[C@H](Nc2ccc3ncc(-c4cccc(C(F)(F)F)c4)n3n2)CC1 | T24 | colony formation | – | EC50 | 1.1 µM
FC1CCN(C2(CNCc3ccc(-c4ccccc4Cl)o3)COC2)C1 (stereo not drawn) | A 172 | cell growth or viability | 30 µM, 48 h | viability | 60.4%
CC(C)C[C@H](NC(=O)[C@H](Cc1ccccc1)NC(=O)c1cnccn1)B(O)O | A 172 | cell growth or viability, ATP luminescence | – | IC50 | 0.0087 µM
